Data set [1] can be described thus: Liver concentration in rat at 10 mg/kg, po after 2 hrs. Type of data set: ADME, organism-based. Also noted: dose 10 mg/kg, route oral. The conditions noted are these: read-out: Drug uptake.
The target in data set [2] is T1, DNA polymerase alpha catalytic subunit (Homo sapiens, UniProt P09884).
T1 sequence (P09884 whole entry): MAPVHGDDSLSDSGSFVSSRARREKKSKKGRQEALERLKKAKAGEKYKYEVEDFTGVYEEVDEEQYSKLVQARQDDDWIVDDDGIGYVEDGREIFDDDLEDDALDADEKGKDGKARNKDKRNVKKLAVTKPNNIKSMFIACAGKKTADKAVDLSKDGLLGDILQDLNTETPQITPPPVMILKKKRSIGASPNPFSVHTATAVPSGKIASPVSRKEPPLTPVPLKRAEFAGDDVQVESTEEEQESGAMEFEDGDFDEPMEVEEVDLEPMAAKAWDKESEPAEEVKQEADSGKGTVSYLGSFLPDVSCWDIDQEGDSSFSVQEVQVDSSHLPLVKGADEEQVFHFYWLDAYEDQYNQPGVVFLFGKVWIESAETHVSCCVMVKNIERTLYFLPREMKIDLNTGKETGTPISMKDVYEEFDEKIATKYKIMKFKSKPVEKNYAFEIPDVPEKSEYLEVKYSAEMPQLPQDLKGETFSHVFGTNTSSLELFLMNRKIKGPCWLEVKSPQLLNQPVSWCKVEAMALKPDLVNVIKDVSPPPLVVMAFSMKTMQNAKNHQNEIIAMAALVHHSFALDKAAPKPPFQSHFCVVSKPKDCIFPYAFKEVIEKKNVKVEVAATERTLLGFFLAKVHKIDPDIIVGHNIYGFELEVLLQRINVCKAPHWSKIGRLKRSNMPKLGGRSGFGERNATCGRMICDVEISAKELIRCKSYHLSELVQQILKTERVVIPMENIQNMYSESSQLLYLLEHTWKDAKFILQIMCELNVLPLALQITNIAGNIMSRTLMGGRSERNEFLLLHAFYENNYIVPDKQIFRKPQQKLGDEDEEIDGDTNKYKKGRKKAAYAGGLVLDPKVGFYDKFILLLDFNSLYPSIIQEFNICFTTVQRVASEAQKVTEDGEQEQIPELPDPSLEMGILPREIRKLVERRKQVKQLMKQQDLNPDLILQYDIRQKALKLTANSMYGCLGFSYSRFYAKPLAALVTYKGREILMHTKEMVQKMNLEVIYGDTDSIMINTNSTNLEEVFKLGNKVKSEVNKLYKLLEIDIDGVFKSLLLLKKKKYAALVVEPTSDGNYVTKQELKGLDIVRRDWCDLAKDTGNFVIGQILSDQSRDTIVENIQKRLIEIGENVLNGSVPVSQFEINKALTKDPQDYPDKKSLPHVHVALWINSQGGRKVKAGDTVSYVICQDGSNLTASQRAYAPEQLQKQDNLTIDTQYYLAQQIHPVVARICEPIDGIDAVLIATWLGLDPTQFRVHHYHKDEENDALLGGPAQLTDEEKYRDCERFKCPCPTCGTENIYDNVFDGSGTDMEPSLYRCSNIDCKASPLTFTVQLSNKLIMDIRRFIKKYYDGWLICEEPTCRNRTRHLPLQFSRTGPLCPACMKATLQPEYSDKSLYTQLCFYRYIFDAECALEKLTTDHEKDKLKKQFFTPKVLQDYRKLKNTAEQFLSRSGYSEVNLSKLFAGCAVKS
In words: Inhibition of DNA polymerase alpha.

The nature of data set [3]: Half life in rat at 10 mg/kg. Type of data set: ADME, organism-based. Also noted: dose 10 mg/kg. The note with it: in vivo.
Another data set relates to Hepatitis C virus. Put plainly: Inhibition of HCV subgenomic RNA replication in Huh5-2 cells after 48 hrs by replicon assay. In kind it is functional, organism-based, Hepacivirus hominis. The conditions noted are these: Huh-5-2, 48 h. Put shortly: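 Huh-5-2 cells (Huh-7-derived, genotype 1b subgenomic replicon with luciferase reporter) seeded at 5 × 10^3 per well in DMEM with 10% FBS, 37 °C, 5% CO2; compounds added next day, 48 h exposure; luciferase activity read. EC50 is the concentration reducing replication by 50%. Triplicate, mean of three experiments.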
(In general: In antiviral work, replicon cells carry a viral genome segment that copies itself.)

Data set [4] has as its target T2, RNA-directed RNA polymerase (Hepacivirus hominis, UniProt O39930). In words: Inhibition of HCV 1a NS5B RNA dependent RNA polymerase. Further details: species or system Hepatitis C virus subtype 1a. An outline of the steps:
(§1)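 IC50 from the mean of four independent experiments; standard deviations within 30% of the mean.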

In data set [5] the target is T3, Cytochrome P450 2D6 (Homo sapiens, UniProt P10635). Put plainly: Inhibition of CYP450 2D6. Type of data set: ADME.
The target of data set [6] is T3, Cytochrome P450 2D6. In words: Induction of CYP450 2D6. Type of data set: ADME.
Data set [7] has as its target T2, RNA-directed RNA polymerase. In words: Inhibition of HCV 2b NS5B RNA dependent RNA polymerase. Further details: species or system Hepatitis C virus subtype 2b. An outline of the steps: as §1
Data set [8] in a line: Plasma concentration in rat at 30 mg/kg, po after 2 hrs. Further details: dose 30 mg/kg, route oral. Type of data set: ADME, organism-based. An outline of the steps:
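Rats dosed orally at 30 mg/kg; plasma sampled at 1 and 2 h; n = 2 or 3.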

For data set [9], the target named is T2, RNA-directed RNA polymerase. In words: Inhibition of HCV 3a NS5B RNA dependent RNA polymerase. Put shortly:
as §1

Data set [10] can be described thus: Oral bioavailability in rat at 10 mg/kg. In kind it is ADME, organism-based. The conditions noted are these: in vivo.
Data set [11] is described as follows: Inhibition of mammalian DNA dependent RNA polymerase.

These results are taken from ChEMBL document CHEMBL1138950, “Benzimidazole derivatives bearing substituted biphenyls as hepatitis C virus NS5B RNA-dependent RNA polymerase inhibitors: structure-activity relationship studies and identification of a potent and highly selective inhibitor JTK-109” (J Med Chem, 2006).

T2 sequence (O39930 whole entry): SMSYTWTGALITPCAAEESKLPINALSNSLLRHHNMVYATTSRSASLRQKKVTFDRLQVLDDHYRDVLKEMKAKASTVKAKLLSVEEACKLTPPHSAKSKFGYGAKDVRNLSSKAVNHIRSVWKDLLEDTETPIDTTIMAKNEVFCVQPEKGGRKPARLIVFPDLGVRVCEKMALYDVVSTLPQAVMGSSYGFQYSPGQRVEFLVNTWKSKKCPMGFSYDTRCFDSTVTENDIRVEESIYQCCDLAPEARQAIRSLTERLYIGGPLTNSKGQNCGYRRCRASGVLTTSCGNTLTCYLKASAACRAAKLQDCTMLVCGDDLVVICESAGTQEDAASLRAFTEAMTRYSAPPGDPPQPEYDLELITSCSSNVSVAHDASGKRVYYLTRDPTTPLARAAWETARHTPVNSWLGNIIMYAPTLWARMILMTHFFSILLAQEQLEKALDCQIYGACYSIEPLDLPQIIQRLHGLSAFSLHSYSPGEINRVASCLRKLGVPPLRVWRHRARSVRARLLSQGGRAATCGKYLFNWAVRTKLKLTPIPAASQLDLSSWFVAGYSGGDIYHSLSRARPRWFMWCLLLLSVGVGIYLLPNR
T3 sequence (P10635 whole entry): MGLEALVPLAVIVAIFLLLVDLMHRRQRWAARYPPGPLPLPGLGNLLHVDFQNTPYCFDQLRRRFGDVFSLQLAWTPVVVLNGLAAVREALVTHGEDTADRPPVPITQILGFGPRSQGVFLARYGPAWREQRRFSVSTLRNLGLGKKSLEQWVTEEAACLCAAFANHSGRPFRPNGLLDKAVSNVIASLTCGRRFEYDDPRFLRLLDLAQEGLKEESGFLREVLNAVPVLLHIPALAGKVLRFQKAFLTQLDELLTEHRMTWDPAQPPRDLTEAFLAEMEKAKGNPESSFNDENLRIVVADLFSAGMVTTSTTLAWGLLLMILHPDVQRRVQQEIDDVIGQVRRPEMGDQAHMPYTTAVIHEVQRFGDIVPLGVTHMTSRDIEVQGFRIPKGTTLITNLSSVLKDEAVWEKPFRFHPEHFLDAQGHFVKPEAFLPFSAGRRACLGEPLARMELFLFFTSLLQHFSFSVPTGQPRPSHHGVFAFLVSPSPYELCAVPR

As for `O=C(O)c1ccc2c(c1)nc(-c1ccc(OCc3cc(N4CCCC4=O)ccc3-c3ccc(Cl)cc3)cc1F)n2C1CCCCC1`, the concentration at 2 h is 78.5 µM in data set [1] and 4.5 µM in data set [8]. The IC50 is more than 10 µM in [2]; 0.062 µM in data set [4]; 2 µM in [7]; 0.061 µM in data set [9]; more than 10 µM in data set [11]. This compound also showed a half-life in [3] of 2.1 h. This compound also displayed an EC50 in the data set on Hepatitis C virus of 0.32 µM. Moreover, at Cytochrome P450 2D6 [5], the Inhibition result is recorded as “Not Active”. Further, at Cytochrome P450 2D6 [6], the Activity entry is reported as “Not Active”. Moreover, the bioavailability in data set [10] came out at 36%.

As a reminder, the IC50 is the concentration that gives 50% inhibition. The low end stands for greater potency in that assay, the high end for weaker potency in that assay. A word on the half-life: it is the time needed for the level to fall by half in the phase considered. A low value points to rapid decline. A word on the EC50: it is the concentration that produces a half-maximal response. Read a low EC50 as a more potent agent. As usually defined, the bioavailability is the share of a dose that reaches the circulation, judged against a reference dose that is usually intravenous. Lower therefore signals poor availability.
